In ChEMBL document CHEMBL1921792, “Synthesis and anticonvulsant activity of trans- and cis-2-(2,6-dimethylphenoxy)-N-(2- or 4-hydroxycyclohexyl)acetamides and their amine analogs” (Bioorg Med Chem, 2011):
The source made the active and inactive calls. The rule behind the calls is not given here.

Assays:
N1E-115 = experiment: Blockade of voltage-gated sodium channel in mouse N1E-115 cells assessed as stimulation at 100 umol at -90 mV holding potential by whole-cell patch clamp electrophysiological assay relative to control; type: cell-based
Procedure, shortened: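 Whole-cell patch clamp with borosilicate glass electrodes on single cultured N1E-115 neuroblastoma cells. Compound at 100 µmol, holding potential -90 mV. Voltage-dependent sodium current expressed as % of control stimulation (no compound). Results from 5–8 cells averaged with SEM; significance by Student's t-test.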

Mus musculus [1] = experiment: Neurotoxicity in mouse assessed as inability to maintain equilibrium on rotarod at 300 mg/kg, ip after 0.5 hrs by rotarod test; type: toxicity, organism-based; parameters: dose 300 mg/kg, route intraperitoneal; details: in vivo
Procedure, shortened: (§1)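 Drug given ip to mice as a suspension in 0.5% methylcellulose. At the stated time after dosing, each mouse was placed on a 1 inch knurled rod turning at 6 rpm. Neurotoxicity = inability to stay balanced at least 1 min in each of three trials. Scored as animals toxic/animals tested in small groups.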

Mus musculus [2] = experiment: Anticonvulsant activity in mouse assessed as protection against maximal electric shock-induced seizures at 300 mg/kg, ip after 4 hrs; type: functional, organism-based; parameters: dose 300 mg/kg
Procedure, shortened: (§2)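 Phase I maximal electroshock screen in mice. Compound given ip as a suspension in 0.5% methylcellulose at 30, 100 or 300 mg/kg, tested at 30 min and 4 h. Small groups (1–8); result is number protected/number tested.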

Mus musculus [3] = experiment: Anticonvulsant activity against subcutaneous pentylenetetrazole-induced seizures in mouse at 300 mg/kg, ip after 4 hrs; type: functional, organism-based; parameters: dose 300 mg/kg
Procedure, shortened: (§3)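 Phase I screen in mice. Compound given ip as a suspension in 0.5% methylcellulose, read at 30 min and 4 h. Pentylenetetrazole 85 mg/kg in 0.9% NaCl was injected sc into the posterior midline and animals watched ≥30 min. Protection meant no clonic spasm lasting ≥5 s. Groups of 1–8 animals; result is protected/tested.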

Mus musculus [4] = experiment: Anticonvulsant activity in mouse assessed as protection against maximal electric shock-induced seizures at 300 mg/kg, ip after 0.5 hrs; type: functional, organism-based; parameters: dose 300 mg/kg; procedure, shortened: as §2
Mus musculus [5] = experiment: Anticonvulsant activity against subcutaneous pentylenetetrazole-induced seizures in mouse at 30 mg/kg, ip after 4 hrs; type: functional, organism-based; parameters: dose 30 mg/kg; procedure, shortened: as §3
Mus musculus [6] = experiment: Anticonvulsant activity against subcutaneous pentylenetetrazole-induced seizures in mouse at 300 mg/kg, ip after 0.5 hrs; type: functional, organism-based; parameters: dose 300 mg/kg; procedure, shortened: as §3
Mus musculus [7] = experiment: Neurotoxicity in mouse assessed as inability to maintain equilibrium on rotarod at 100 mg/kg, ip after 0.5 hrs by rotarod test; type: toxicity, organism-based; parameters: dose 100 mg/kg, route intraperitoneal; details: in vivo; procedure, shortened: as §1
Mus musculus [8] = experiment: Neurotoxicity in mouse assessed as inability to maintain equilibrium on rotarod at 30 mg/kg, ip after 0.5 hrs by rotarod test; type: toxicity, organism-based; parameters: dose 30 mg/kg, route intraperitoneal; details: in vivo; procedure, shortened: as §1
Mus musculus [9] = experiment: Anticonvulsant activity in mouse assessed as protection against maximal electric shock-induced seizures at 100 mg/kg, ip after 4 hrs; type: functional, organism-based; parameters: dose 100 mg/kg; procedure, shortened: as §2
Mus musculus [10] = experiment: Neurotoxicity in mouse assessed as inability to maintain equilibrium on rotarod at 100 mg/kg, ip after 4 hrs by rotarod test; type: toxicity, organism-based; parameters: dose 100 mg/kg, route intraperitoneal; details: in vivo; procedure, shortened: as §1
Mus musculus [11] = experiment: Anticonvulsant activity against subcutaneous pentylenetetrazole-induced seizures in mouse at 100 mg/kg, ip after 4 hrs; type: functional, organism-based; parameters: dose 100 mg/kg; procedure, shortened: as §3
Mus musculus [12] = experiment: Anticonvulsant activity in mouse assessed as protection against maximal electric shock-induced seizures at 30 mg/kg, ip after 0.5 hrs; type: functional, organism-based; parameters: dose 30 mg/kg; procedure, shortened: as §2
Mus musculus [13] = experiment: Anticonvulsant activity against subcutaneous pentylenetetrazole-induced seizures in mouse at 30 mg/kg, ip after 0.5 hrs; type: functional, organism-based; parameters: dose 30 mg/kg; procedure, shortened: as §3
Mus musculus [14] = experiment: Neurotoxicity in mouse assessed as inability to maintain equilibrium on rotarod at 300 mg/kg, ip after 4 hrs by rotarod test; type: toxicity, organism-based; parameters: dose 300 mg/kg, route intraperitoneal; details: in vivo; procedure, shortened: as §1
Mus musculus [15] = experiment: Neurotoxicity in mouse assessed as inability to maintain equilibrium on rotarod at 30 mg/kg, ip after 4 hrs by rotarod test; type: toxicity, organism-based; parameters: dose 30 mg/kg, route intraperitoneal; details: in vivo; procedure, shortened: as §1
Mus musculus [16] = experiment: Anticonvulsant activity in mouse assessed as protection against maximal electric shock-induced seizures at 30 mg/kg, ip after 4 hrs; type: functional, organism-based; parameters: dose 30 mg/kg; procedure, shortened: as §2
Mus musculus [17] = experiment: Anticonvulsant activity against subcutaneous pentylenetetrazole-induced seizures in mouse at 100 mg/kg, ip after 0.5 hrs; type: functional, organism-based; parameters: dose 100 mg/kg; procedure, shortened: as §3
Mus musculus [18] = experiment: Anticonvulsant activity in mouse assessed as protection against maximal electric shock-induced seizures at 100 mg/kg, ip after 0.5 hrs; type: functional, organism-based; parameters: dose 100 mg/kg; procedure, shortened: as §2
Rattus norvegicus [19] = experiment: Neurotoxicity in rat assessed as neurological deficit at 30 mg/kg, po after 0.5 hrs […]; type: toxicity, organism-based; parameters: dose 30 mg/kg, route oral; details: in vivo
Procedure, shortened: (§4)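 Rats given the compound, suspended in 0.5% methylcellulose, by the stated route and dose. Neurological deficit was recorded at the listed times as ataxia and loss of placing response and muscle tone. Reported as number of rats showing toxicity/number tested.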

Rattus norvegicus [20] = experiment: Neurotoxicity in rat assessed as neurological deficit at 30 mg/kg, po after 4 hrs by rotarod test; type: toxicity, organism-based; parameters: dose 30 mg/kg, route oral; details: in vivo; procedure, shortened: as §4
Rattus norvegicus [21] = experiment: Neurotoxicity in rat assessed as neurological deficit at 30 mg/kg, po after 0.25 hrs […]; type: toxicity, organism-based; parameters: dose 30 mg/kg, route oral; details: in vivo; procedure, shortened: as §4
Rattus norvegicus [22] = experiment: Neurotoxicity in rat assessed as neurological deficit at 30 mg/kg, po after 2 hrs […]; type: toxicity, organism-based; parameters: dose 30 mg/kg, route oral; details: in vivo; procedure, shortened: as §4
Rattus norvegicus [23] = experiment: Anticonvulsant activity in rat assessed as protection against maximal electric shock-induced seizures at 30 mg/kg, po after 0.25 hrs; type: functional, organism-based; parameters: dose 30 mg/kg
Procedure, shortened: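 MES test in rats dosed orally at 30 mg/kg as a suspension in 0.5% methylcellulose, read at 0.25–4 h. Four rats per time point; result is protected/tested.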

Rattus norvegicus [24] = experiment: Neurotoxicity in rat assessed as neurological deficit at 30 mg/kg, po after 1 hr […]; type: toxicity, organism-based; parameters: dose 30 mg/kg, route oral; details: in vivo; procedure, shortened: as §4

## NC(=O)N1c2ccccc2C=Cc2ccccc21
N1E-115
  Activity: 78%

## Cc1cccc(C)c1OCC(=O)N[C@@H]1CCCC[C@@H]1O
Mus musculus [1]
  Activity: Non-toxic
Mus musculus [2]
  Activity: inactive
Mus musculus [3]
  Activity: inactive
Mus musculus [4]
  Activity: Active
Mus musculus [5]
  Activity: inactive
Mus musculus [6]
  Activity: inactive
Mus musculus [7]
  Activity: Non-toxic
Mus musculus [8]
  Activity: Non-toxic
Mus musculus [9]
  Activity: inactive
Mus musculus [10]
  Activity: Non-toxic
Mus musculus [11]
  Activity: inactive
Mus musculus [12]
  Activity: inactive
Mus musculus [13]
  Activity: inactive
Mus musculus [14]
  Activity: Non-toxic
Mus musculus [15]
  Activity: Non-toxic
Mus musculus [16]
  Activity: inactive
Mus musculus [17]
  Activity: inactive

## Cc1cccc(C)c1OCC(=O)N[C@@H]1CCCC[C@H]1O.O=C(O)C(O)C(O)C(=O)O
Mus musculus [18]
  Activity: inactive
Rattus norvegicus [19]
  Activity: Non-toxic
Mus musculus [2]
  Activity: inactive
Mus musculus [3]
  Activity: inactive
Mus musculus [4]
  Activity: Active
Rattus norvegicus [20]
  Activity: Non-toxic
Mus musculus [5]
  Activity: inactive
Rattus norvegicus [21]
  Activity: Non-toxic
Mus musculus [6]
  Activity: inactive
Rattus norvegicus [22]
  Activity: Non-toxic
Mus musculus [8]
  Activity: Non-toxic
Mus musculus [9]
  Activity: inactive
Rattus norvegicus [23]
  Activity: inactive
Mus musculus [10]
  Activity: Non-toxic
Mus musculus [11]
  Activity: inactive
Mus musculus [12]
  Activity: inactive
Rattus norvegicus [24]
  Activity: Non-toxic
Mus musculus [13]
  Activity: inactive
Mus musculus [14]
  Activity: Non-toxic
Mus musculus [15]
  Activity: Non-toxic
Mus musculus [16]
  Activity: inactive
Mus musculus [17]
  Activity: inactive

## Cc1cccc(C)c1OCCNC1CCC(O)CC1 (racemic)
Mus musculus [1]
  Activity: Toxic
Mus musculus [18]
  Activity: Active
Mus musculus [5]
  Activity: inactive
Mus musculus [8]
  Activity: Non-toxic
Mus musculus [9]
  Activity: inactive
Mus musculus [10]
  Activity: Non-toxic
Mus musculus [11]
  Activity: inactive
Mus musculus [12]
  Activity: inactive
Mus musculus [13]
  Activity: inactive
Mus musculus [15]
  Activity: Non-toxic
Mus musculus [16]
  Activity: inactive
Mus musculus [17]
  Activity: inactive
